Results: ChEMBL document CHEMBL1150666, “Antioxidant and free-radical scavenging activity of constituents of the leaves of Tachigalia paniculata” (J Nat Prod, 2002)

Tests used:
[1] = ABTS radical scavenging activity assessed as Trolox equivalent antioxidant capacity at 1 mM by spectrophotometry; type: physicochemical; conditions: 1000 µM
Method in brief: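 ABTS radical cation made from 7 mM ABTS with 2.45 mM potassium persulfate, kept dark at room temperature 12 h. Diluted in PBS pH 7.4 to A734 0.70 and equilibrated at 30 °C. Methanol sample solutions (0.3–2 mM) were added to diluted ABTS. Percent inhibition at 734 nm versus methanol blank, plotted against concentration relative to Trolox; three determinations.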

[2] = molecular target: Xanthine dehydrogenase/oxidase (Homo sapiens, UniProt P47989); assay: Inhibition of xanthine oxidase-mediated formation of uric acid by spectrophotometry
Xanthine dehydrogenase/oxidase, sequence (P47989 whole entry): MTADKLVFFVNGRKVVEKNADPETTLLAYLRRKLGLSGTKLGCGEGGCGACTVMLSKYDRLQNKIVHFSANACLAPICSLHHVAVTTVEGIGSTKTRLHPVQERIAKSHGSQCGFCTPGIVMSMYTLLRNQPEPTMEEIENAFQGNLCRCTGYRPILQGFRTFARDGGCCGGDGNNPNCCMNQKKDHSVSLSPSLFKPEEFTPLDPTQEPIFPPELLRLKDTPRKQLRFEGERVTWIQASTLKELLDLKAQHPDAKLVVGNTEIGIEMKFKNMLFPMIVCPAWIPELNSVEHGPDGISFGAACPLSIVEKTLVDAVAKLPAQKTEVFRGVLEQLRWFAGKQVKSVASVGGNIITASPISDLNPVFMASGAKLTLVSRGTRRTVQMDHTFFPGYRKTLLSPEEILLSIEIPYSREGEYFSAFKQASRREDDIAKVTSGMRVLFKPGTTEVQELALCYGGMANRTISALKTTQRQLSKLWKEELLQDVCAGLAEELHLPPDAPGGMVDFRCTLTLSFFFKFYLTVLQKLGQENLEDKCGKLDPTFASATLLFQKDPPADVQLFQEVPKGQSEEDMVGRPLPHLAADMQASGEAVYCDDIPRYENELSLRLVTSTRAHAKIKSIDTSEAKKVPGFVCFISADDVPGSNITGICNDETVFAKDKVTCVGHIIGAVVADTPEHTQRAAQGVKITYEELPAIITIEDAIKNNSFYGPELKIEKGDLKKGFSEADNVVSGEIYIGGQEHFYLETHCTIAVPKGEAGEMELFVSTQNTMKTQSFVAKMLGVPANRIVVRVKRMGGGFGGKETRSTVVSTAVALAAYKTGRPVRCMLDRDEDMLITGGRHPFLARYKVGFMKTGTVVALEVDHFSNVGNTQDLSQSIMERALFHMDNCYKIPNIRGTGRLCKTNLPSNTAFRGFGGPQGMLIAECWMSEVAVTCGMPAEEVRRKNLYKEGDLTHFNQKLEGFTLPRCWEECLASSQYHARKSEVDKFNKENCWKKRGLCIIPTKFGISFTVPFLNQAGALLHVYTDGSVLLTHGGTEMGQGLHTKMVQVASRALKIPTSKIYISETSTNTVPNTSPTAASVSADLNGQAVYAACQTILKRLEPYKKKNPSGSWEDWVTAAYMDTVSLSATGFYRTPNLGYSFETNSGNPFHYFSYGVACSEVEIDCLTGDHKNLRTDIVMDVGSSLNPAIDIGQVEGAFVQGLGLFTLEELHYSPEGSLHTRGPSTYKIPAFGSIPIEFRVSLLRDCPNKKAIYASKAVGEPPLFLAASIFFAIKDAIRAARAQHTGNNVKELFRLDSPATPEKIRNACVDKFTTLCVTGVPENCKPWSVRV
Method in brief: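 Xanthine 100 μM in 0.1 M phosphate buffer pH 7.8 with 0.04 units/mL XOD, incubated 10 min at room temperature. Compounds added at several concentrations before enzyme; IC50 from regression lines.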

Row | Activity [1] [mM] | IC50 [2] [µM] | Compound
1 | 1.42 | 6.13 | C[C@@H]1O[C@@H](OC[C@H]2O[C@@H](Oc3cc(O)c4c(=O)c(O)c(-c5cc(O)c(O)c(O)c5)oc4c3)[C@H](O)[C@@H](O)[C@@H]2O)[C@H](O)[C@H](O)[C@H]1O
2 | 1.62 | 6.52 | O=c1c(O)c(-c2cc(O)c(O)c(O)c2)oc2cc(O[C@@H]3O[C@H](CO[C@@H]4O[C@H](CO)[C@@H](O)[C@H](O)[C@H]4O)[C@@H](O)[C@H](O)[C@H]3O)cc(O)c12
3 | 1.1 | 26.3 | O=c1c(O[C@@H]2O[C@H](CO)C(O)[C@H](O)[C@H]2O)c(-c2ccc(O)c(O)c2)oc2cc(O)cc(O)c12 (single isomer, unassigned) [ISOQUERCETIN]
4 | 0.713 | 31.5 | O=C/C=C/c1ccc(O)c(O)c1 [CAFFEOYL ALDEHYDE]
5 | 1.154 | 15.5 | COC(=O)c1cc(O)c(O)c(O)c1 [GALLIC ACID METHYL ESTER]
6 | 0.757 | > 50 | O=c1c(O[C@@H]2O[C@H](CO)[C@@H](O)[C@H](O)[C@H]2O)c(-c2ccc(O)c(O)c2)oc2cc(O)cc(O)c12 [ISOQUERCETIN]
7 | 0.855 | 29.6 | COC(=O)c1ccc(O)c(O)c1 [METHYL PROTOCATECHUATE]
8 | 0.147 | > 50 | COC(=O)c1ccc(O)cc1 [METHYLPARABEN]

Row | Compound | Activity [1] [mM] | IC50 [2] [µM]
9 | COc1ccc(C=O)cc1O [ISOVANILLIN] | 0.144 | > 50
10 | O=c1c(O)c(-c2ccc(O)c(O)c2)oc2cc(O)cc(O)c12 [QUERCETIN] | 2.6 | 
11 | C[C@@H]1O[C@@H](Oc2c(-c3ccc(O)c(O)c3)oc3cc(O)cc(O)c3c2=O)[C@H](O)[C@H](O)[C@H]1O [QUERCITRIN] | 0.854 | 14.7
